The target in assay [1] is T1, Beta-secretase 1 (Homo sapiens, UniProt P56817). The assay is described as follows: Inhibition of BACE-1 (unknown origin) at 10 uM by FRET assay relative to control. Put shortly: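 FRET-based BACE-1 activity kit used per the kit protocol, except total reaction volume was cut to […]. Each compound tested at a single concentration of 10 µM. Result given as percent inhibition of BACE-1 activity, from two independent experiments.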

Assay [2] addresses T1, Beta-secretase 1. The assay is described as follows: Inhibition of BACE-1 (unknown origin) by FRET assay. In outline: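 BACE-1 FRET kit assay following the kit protocol, with total reaction volume reduced to […]. Compounds exceeding 50% inhibition at the single-point screen were retested across several concentrations. IC50 derived from linear regression parameters, reported as the mean of at least two experiments.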

A further assay relates to HEK293. The assay is described as follows: Cytotoxicity against HEK293 cells after 72 hrs by CellTiterGlo assay. The settings on record: Homo sapiens, HEK293, 72 h. It counts as cell-based. In outline:
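HEK293 grown in DMEM with 10% FBS, 100 units/mL penicillin and 100 units/mL streptomycin at 37 °C, 5% CO2. Seeded at 1000 cells/well in 384-well format, then exposed to test agents from a top working level of […], serially diluted threefold ten more times. Staurosporine positive control. After 72 h, CellTiter Glo reagent (10%) added and ATP luminescence read. IC50 taken from log dose–viability curves.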
On the technique in general: Cellular ATP, detected with luciferase, serves as a proxy for viable cell number.

A value given as a limit tells only on which side of the number the result lay.

One may read the inhibition as the share of the control response that was lost under treatment. Low values mean little suppression, high ones strong suppression. In general, IC50 refers to the concentration needed to halve the response being measured.

T1 sequence (P56817 whole entry): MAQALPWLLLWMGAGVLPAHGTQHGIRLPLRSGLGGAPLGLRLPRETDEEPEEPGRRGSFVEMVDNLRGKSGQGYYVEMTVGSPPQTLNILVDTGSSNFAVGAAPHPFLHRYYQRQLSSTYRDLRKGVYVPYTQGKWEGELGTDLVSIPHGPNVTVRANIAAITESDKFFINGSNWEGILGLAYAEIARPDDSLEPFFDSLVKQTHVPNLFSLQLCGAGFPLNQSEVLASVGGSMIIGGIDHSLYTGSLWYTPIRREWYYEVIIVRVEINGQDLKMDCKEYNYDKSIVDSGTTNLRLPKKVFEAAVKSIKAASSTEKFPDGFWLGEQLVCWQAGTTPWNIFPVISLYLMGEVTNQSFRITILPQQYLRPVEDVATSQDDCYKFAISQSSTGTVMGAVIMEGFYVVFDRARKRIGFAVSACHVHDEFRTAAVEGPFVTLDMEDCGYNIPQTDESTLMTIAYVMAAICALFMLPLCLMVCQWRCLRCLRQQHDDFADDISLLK

In turn, `COc1cccc(CNC(=O)c2c[nH]c3ccc(S(=O)(=O)Nc4cccc(C(F)(F)F)c4)cc3c2=O)c1` showed an inhibition on Beta-secretase 1 [1] of 73.5%. Moreover, the results for the IC50 at Beta-secretase 1 [2] and in the assay on HEK293 were 2.2 µM and above 50 µM, respectively.
Taken in the same sequence, the figures for `O=C(NC1CCCCC1)c1c[nH]c2ccc(S(=O)(=O)Nc3cccc(C(F)(F)F)c3)cc2c1=O` were 65.6%, 7.18 µM and above 50 µM.
For the molecule `Cc1ccccc1-c1ccc2[nH]cc(C(=O)NCc3ccco3)c(=O)c2c1`, the inhibition against Beta-secretase 1 [1] was 32.9%.
On to `Cc1ccccc1-c1ccc2[nH]cc(C(=O)NCc3cccc(Br)c3)c(=O)c2c1`, for which the inhibition on Beta-secretase 1 [1] was 77.6%. Further, the IC50 at Beta-secretase 1 [2] was 1.89 µM; in the assay with HEK293, above 50 µM.
Taken in the same sequence, the figures for `O=C(NCc1ccco1)c1c[nH]c2ccc(S(=O)(=O)Nc3cccc(C(F)(F)F)c3)cc2c1=O` were 71.1%, 1.61 µM and above 50 µM.
The molecule `COc1ccc(CNC(=O)c2c[nH]c3ccc(S(=O)(=O)Nc4cccc(C(F)(F)F)c4)cc3c2=O)cc1` gave an inhibition against Beta-secretase 1 [1] of 50.4%. For the same molecule, the IC50 was 7.04 µM at Beta-secretase 1 [2] and above 50 µM with HEK293.
Consider `CN[C@@H]1C[C@H]2O[C@@](C)([C@@H]1OC)n1c3ccccc3c3c4c(c5c6ccccc6n2c5c31)C(=O)NC4` [STAUROSPORINE], for which the IC50 with HEK293 was 0.056 µM.
Take `O=C(NCc1ccc(F)cc1)c1c[nH]c2ccc(S(=O)(=O)Nc3cccc(C(F)(F)F)c3)cc2c1=O`: the inhibition at Beta-secretase 1 [1] is 30.4%.
Same read-out and setting: the same measure for `Cc1ccccc1-c1ccc2[nH]cc(C(=O)NCc3ccc(C(F)(F)F)cc3)c(=O)c2c1`: 38.1%.
The same measure, in the same setting: as for `O=C(NCc1ccc2c(c1)OCO2)c1c[nH]c2ccccc2c1=O`, the figure is 11.3%; as for `O=C(NCc1cccnc1)c1c[nH]c2ccc(S(=O)(=O)Nc3cccc(C(F)(F)F)c3)cc2c1=O`, 35.7%.
As to `Cc1ccccc1-c1ccc2[nH]cc(C(=O)NC3CCCCC3)c(=O)c2c1`, the inhibition against Beta-secretase 1 [1] turned out to be 77.8%. The values for the concentration for half-maximal inhibition (IC50) against Beta-secretase 1 [2] and in the assay on HEK293 were 11.5 µM and above 50 µM, respectively.
On the same counts, the results for `O=C(NCc1cccc(F)c1)c1c[nH]c2ccc(S(=O)(=O)Nc3cccc(C(F)(F)F)c3)cc2c1=O` are 84.6%, 1.85 µM and above 50 µM.
In turn, `Cc1ccccc1-c1ccc2[nH]cc(C(=O)NCc3cccc(C(F)(F)F)c3)c(=O)c2c1` showed an inhibition against Beta-secretase 1 [1] of 67.4%. The IC50 is 6.18 µM against Beta-secretase 1 [2] and above 50 µM in the assay on HEK293.
As for `Cc1ccccc1-c1ccc2[nH]cc(C(=O)NCc3cccc(F)c3)c(=O)c2c1`, the inhibition against Beta-secretase 1 [1] came to 12.3%.
The same measure, in the same setting: as for `Cc1ccccc1-c1ccc2[nH]cc(C(=O)NCc3cccnc3)c(=O)c2c1`, the figure is 10.2%.

These data come from ChEMBL document CHEMBL3232721, “4-Oxo-1,4-dihydro-quinoline-3-carboxamides as BACE-1 inhibitors: synthesis, biological evaluation and docking studies” (Eur J Med Chem, 2014).
